Reference: ChEMBL document CHEMBL1142995, “Probing the pharmacophore of ginkgolides as glycine receptor antagonists” (J Med Chem, 2007)

Columns and labels:
Type in all cases: cell-based
[1] = biological target: T1, Glycine receptor subunit alpha-1 (Homo sapiens, UniProt P23415); test: Activity at human alpha1GlyR expressed in HEK293 cells assessed as inhibition of 3000 uM glycine-induced current by whole-cell patch clamp experiment
T1 sequence (P23415 whole entry): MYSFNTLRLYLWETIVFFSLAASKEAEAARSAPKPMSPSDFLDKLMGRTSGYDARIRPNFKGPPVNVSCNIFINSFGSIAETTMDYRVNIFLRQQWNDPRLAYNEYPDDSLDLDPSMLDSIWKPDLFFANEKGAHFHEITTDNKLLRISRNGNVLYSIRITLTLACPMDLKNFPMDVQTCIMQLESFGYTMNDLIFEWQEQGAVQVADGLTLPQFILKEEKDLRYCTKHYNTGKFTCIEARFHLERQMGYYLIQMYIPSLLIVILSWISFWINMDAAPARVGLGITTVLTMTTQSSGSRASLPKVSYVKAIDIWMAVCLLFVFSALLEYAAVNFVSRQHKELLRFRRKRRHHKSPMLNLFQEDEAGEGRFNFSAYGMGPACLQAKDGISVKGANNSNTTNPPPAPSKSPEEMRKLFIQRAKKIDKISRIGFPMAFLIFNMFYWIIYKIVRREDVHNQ
Summary of the method: (§1)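 α1 GlyR-HEK293 cells, whole-cell patch clamp. Antagonist co-applied with 30 or 3000 µM glycine by gravity perfusion. Peak current normalised to that glycine concentration alone and fitted to Hill equation for IC50 and slope. Mean with 95% CI, 5 cells per glycine concentration.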

[2] = biological target: T1, Glycine receptor subunit alpha-1; test: Activity at human alpha-1GlyR expressed in HEK293 cells assessed as inhibition of 30 uM glycine-induced current by whole-cell patch clamp experiment; summary of the method: as §1
[3] = biological target: T1, Glycine receptor subunit alpha-1; test: Activity at human alpha-1GlyR expressed in HEK293 cells assessed as inhibition of 300 uM glycine-induced current by whole-cell patch clamp experiment
[4] = biological target: T1, Glycine receptor subunit alpha-1; test: Activity at human alpha-1GlyR expressed in HEK293 cells by FMP assay
Summary of the method: (§2)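 Stable HEK293 lines (α1: G418; α1β: G418 + hygromycin B; α2: hygromycin B) plated on poly-D-lysine 16-24 h. Loaded with FMP dye in HBSS/20 mM HEPES pH 7.4, antagonist present, 30 min at 37 °C. Fluorescence ex 530/em 560 nm read up to 1 min after glycine: 200 µM (α1, α1β) or 500 µM (α2). Duplicates, ≥3 experiments; IC50 from maximal responses.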

[5] = biological target: T1, Glycine receptor subunit alpha-1; test: Activity at human alpha-1-beta-GlyR expressed in HEK293 cells by FMP assay; summary of the method: as §2
[6] = biological target: T2, Glycine receptor subunit alpha-2 (Homo sapiens, UniProt P23416); test: Activity at human alpha-2GlyR expressed in HEK293 cells by FMP assay; summary of the method: as §2
T2 sequence (P23416 whole entry): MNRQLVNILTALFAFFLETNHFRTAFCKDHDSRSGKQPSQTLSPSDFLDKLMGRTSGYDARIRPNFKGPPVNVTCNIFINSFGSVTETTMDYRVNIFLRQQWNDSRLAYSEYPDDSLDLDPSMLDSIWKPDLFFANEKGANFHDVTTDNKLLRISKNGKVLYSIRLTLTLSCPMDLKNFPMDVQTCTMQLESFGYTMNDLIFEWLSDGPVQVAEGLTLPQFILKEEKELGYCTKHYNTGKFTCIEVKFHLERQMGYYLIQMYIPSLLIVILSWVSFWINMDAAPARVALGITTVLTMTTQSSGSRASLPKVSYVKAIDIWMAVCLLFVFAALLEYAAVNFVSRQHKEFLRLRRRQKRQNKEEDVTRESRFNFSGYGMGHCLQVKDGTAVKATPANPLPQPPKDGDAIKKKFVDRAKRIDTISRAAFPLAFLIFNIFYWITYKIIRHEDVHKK

## C[C@@H]1C(=O)O[C@H]2[C@H](O)[C@]34[C@@H]5OC(=O)[C@]3(O[C@@H]3OC(=O)[C@H](O)[C@@]34[C@H](C(C)(C)C)[C@H]5O)[C@@]12O [GINKGOLIDE C]
[1]
  IC50: 5.9 µM
[2]
  IC50: 2.4 µM
[3]
  IC50: 1.7 µM
[4]
  IC50: 4.7 µM
[5]
  IC50: 2.4 µM
[6]
  IC50: 8.2 µM
